Key:
[1] = type: in vivo; conditions: rat; for CSF AUC0–7 / CSF Cmax / Brain AUC0–7 / Brain Cmax: after BIA 10–2474 (1) 10 mg/kg p.o.; for Plasma AUC0–7: after BIA 10–2474 (1) 10 mg/kg p.o. in 0.5% methylcellulose; for Brain AUC0–7 / Brain Cmax: not corrected for binding to tissues
How it was run: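 Rats were dosed orally at 10 mg/kg in 0.5% methylcellulose. The parent compound and its metabolites were quantified in plasma, brain and CSF. Cmax and AUC0–7 were derived for each analyte.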

ALDHs = experiment: ABPP reactivity with ALDHs in human cells; type: cell-based; conditions: N-methyl compounds
~50–55 kDa protein = experiment: Gel-based CC-ABPP in CCF-STTG1 human astrocytoma cells; type: cell-based; conditions: pre-treatment 10 µM, 1 h, then probes 7 and 8
How it was run: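 CCF-STTG1 human astrocytoma cells were pretreated in situ with DMSO or the parent test compound (10 μM, 1 h), then given the matching alkyne probe (1 μM, 1 h). Probe-labelled proteins were conjugated by CuAAC to a rhodamine-azide reporter, resolved by SDS-PAGE and detected by in-gel fluorescence scanning.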

ALDH2 [2] = target: T1, ALDH2 (Homo sapiens, UniProt P05091); experiment: Quantitative MS-based CC-ABPP and Western blot in CCF-STTG1 cells: ALDH2; type: cell-based; conditions: pre-treatment 10 µM, 1 h, then corresponding probe 7 or 8
T1 sequence (P05091 18-517): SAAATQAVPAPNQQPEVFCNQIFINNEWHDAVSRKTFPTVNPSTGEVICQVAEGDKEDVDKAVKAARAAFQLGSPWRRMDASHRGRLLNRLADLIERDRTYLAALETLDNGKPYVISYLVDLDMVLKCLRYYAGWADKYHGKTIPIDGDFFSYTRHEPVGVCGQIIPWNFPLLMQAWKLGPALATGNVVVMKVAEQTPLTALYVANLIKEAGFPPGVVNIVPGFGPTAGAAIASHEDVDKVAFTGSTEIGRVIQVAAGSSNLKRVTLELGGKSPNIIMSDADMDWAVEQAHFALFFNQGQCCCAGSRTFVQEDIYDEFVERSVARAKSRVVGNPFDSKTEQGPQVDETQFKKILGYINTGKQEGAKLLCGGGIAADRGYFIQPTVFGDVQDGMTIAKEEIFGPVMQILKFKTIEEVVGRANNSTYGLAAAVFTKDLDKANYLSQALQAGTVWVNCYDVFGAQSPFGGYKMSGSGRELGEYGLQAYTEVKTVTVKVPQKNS
How it was run: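 CCF-STTG1 cells were grown in isotopically heavy or light amino-acid media. Cells received DMSO (heavy) or test compound (light; 10 μM, 1 h), followed by the corresponding clickable probe (1 μM, 1 h). Heavy/light protein ratios were averaged from quantified peptides across two independent biological replicates. Streptavidin-enriched fractions, with or without parent pretreatment, were immunoblotted with anti-ALDH2.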

ALDH2 [3] = target: T1, ALDH2; experiment: LC-MS characterisation of the adduct with ALDH2 from treated HEK293T cells; type: cell-based; conditions: HEK293T cells expressing FLAG-tagged WT-ALDH2, 10 µM, 1 h; LC-MS-based proteomics
ALDH9A1 = ALDH9A1 (Homo sapiens, UniProt P49189); experiment: isoTOP-ABPP cysteine reactivity in SW620 cells: ALDH9A1; type: cell-based; conditions: 10 µM, 1 h
How it was run: (§1)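 SW620 cells were treated with test compound (10 μM, 1 h; light) or DMSO (heavy). Cysteine reactivity was then profiled globally by isoTOP-ABPP using an alkynylated iodoacetamide probe (IA-alkyne). Heavy/light ratios for quantified cysteines were averaged across four independent biological replicates.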

ALDH5A1 = target: T2, ALDH5A1 (Homo sapiens, UniProt P51649); experiment: isoTOP-ABPP cysteine reactivity in SW620 cells: ALDH5A1; type: cell-based; conditions: 10 µM, 1 h, Table S2
T2 sequence (P51649 48-535): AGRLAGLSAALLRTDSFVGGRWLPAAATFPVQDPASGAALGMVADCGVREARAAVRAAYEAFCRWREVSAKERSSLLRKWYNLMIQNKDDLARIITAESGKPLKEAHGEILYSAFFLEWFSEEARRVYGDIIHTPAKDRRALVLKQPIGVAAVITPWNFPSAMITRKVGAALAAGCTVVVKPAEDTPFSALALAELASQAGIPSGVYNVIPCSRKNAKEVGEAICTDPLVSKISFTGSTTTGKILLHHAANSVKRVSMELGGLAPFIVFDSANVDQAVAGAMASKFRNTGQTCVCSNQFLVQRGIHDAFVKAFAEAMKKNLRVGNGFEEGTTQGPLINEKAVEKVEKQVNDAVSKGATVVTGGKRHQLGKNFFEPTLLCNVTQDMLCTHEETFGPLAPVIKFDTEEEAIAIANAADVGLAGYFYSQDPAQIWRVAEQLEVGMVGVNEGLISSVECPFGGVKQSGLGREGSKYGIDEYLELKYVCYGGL
How it was run: as §1

ALDH2 [4] = target: T1, ALDH2; experiment: isoTOP-ABPP cysteine reactivity in SW620 cells: ALDH2; type: cell-based; conditions: 10 µM, 1 h
How it was run: as §1

Sequence of ALDH9A1 (P49189 whole entry): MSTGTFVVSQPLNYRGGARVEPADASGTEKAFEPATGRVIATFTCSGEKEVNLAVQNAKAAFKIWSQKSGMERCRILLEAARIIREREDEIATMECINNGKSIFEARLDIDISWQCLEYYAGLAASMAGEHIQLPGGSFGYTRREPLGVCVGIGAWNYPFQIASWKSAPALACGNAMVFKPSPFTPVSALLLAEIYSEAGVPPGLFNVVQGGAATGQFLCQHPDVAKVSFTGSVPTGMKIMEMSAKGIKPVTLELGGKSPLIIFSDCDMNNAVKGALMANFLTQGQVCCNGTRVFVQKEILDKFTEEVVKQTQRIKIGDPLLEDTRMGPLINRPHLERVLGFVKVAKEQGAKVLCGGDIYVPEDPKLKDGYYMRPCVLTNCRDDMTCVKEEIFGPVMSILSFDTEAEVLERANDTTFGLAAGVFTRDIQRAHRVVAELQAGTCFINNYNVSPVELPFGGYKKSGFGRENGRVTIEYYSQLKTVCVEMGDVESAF

SMILES	CSF AUC0–7 [1] [ng·h/mL]	CSF Cmax [1] [ng/mL]	Plasma AUC0–7 [1] [ng·h/mL]	Brain AUC0–7 [1] [ng·h/mL]	Brain Cmax [1] [ng/mL]	Reaction with ALDHs (ALDHs)	Blockade of probe labelling of ~50–55 kDa protein (~50–55 kDa protein)	Blockade of probe enrichment of ALDH2 (Western blotting) (ALDH2 [2])	Adduct with C319 on ALDH2 (ALDH2 [3])	IA-alkyne reactivity of C288 of ALDH9A1 (ALDH9A1)	IA-alkyne reactivity of C340 of ALDH5A1 (ALDH5A1)	IA-alkyne reactivity of C319 of ALDH2 (ALDH2 [4])	IA-alkyne reactivity of other cysteine (C386) of ALDH2 (ALDH2 [4])
CN(C(=O)n1cnc(-c2ccc[n+]([O-])c2)c1)C1CCCCC1 [BIA 10–2474 (1)]	4000	1300	13800	2480	939	fail to react	–	–	–	–	–	–	–
CN(C(=O)n1cnc(-c2cccnc2)c1)C1CCCCC1 [compound 2]	113	36.2	306	185	252	–	–	–	–	–	–	–	–
O=C(NC1CCCCC1)n1cnc(-c2ccc[n+]([O-])c2)c1 [compound 3]	15.6	5.03	323	11.8	4.57	–	blocked	blockade	S-thiocarbamate adduct	blocked	unchanged	blocked	unperturbed

From PMC6383364 (ACS chemical biology, 2019)
